Measured values published in ChEMBL document CHEMBL1137834, “Synthesis of cinnamic acid derivatives and their inhibitory effects on LDL-oxidation, acyl-CoA:cholesterol acyltransferase-1 and -2 activity, and decrease of HDL-particle size” (Bioorg Med Chem Lett, 2004).

Key:
Homo sapiens [1] = species on record: Homo sapiens; assay: Antioxidant activity against copper mediated low-density lipoproteins (LDL) oxidation; assay type: functional
Summary of the method: (§1)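 Test compounds at final 1 µg/mL. Oxidation read as TBARS, expressed as nmol MDA/mg LDL and % inhibition against LDL + CuSO4 alone. Electromobility was also compared on 0.7% agarose gel.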

Oryctolagus cuniculus = species on record: Oryctolagus cuniculus; assay: Compound inhibited the rHDL-particle rearrangement under presence of LDL at 37 degree C; assay type: functional
Summary of the method: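 rHDL particles (98 Å, 2 mg/mL preparation) were incubated at 37 °C for 24 h with human LDL (4 mg/mL preparation) and compound. Products were run on native 8–25% polyacrylamide gradient gel and stained with Coomassie to compare particle size.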

[2] = target: T1, Sterol O-acyltransferase 2 (Homo sapiens) (UniProt O75908); assay: Inhibitory activity against human Acyl-CoA:cholesterol acyltransferase-2 at 30 ug/mL
T1 sequence (whole entry): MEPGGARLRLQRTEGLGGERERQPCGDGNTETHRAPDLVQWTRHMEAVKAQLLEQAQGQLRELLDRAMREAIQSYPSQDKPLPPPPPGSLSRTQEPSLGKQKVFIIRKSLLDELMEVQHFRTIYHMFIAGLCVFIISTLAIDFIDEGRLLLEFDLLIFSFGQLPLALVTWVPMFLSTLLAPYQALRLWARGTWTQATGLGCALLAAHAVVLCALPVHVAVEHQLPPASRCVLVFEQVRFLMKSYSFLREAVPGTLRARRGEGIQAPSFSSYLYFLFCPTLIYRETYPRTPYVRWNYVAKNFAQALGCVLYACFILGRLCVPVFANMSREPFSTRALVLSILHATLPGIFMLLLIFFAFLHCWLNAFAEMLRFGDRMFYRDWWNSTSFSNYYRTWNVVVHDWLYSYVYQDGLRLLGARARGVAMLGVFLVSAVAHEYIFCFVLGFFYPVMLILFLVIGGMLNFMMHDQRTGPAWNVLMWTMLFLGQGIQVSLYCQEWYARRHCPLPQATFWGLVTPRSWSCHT

Homo sapiens [3] = species on record: Homo sapiens; assay: Antioxidant activity was determined by measuring the produced thiobarbituric acid reactive substance; assay type: functional; summary of the method: as §1
[4] = target: T2, Sterol O-acyltransferase 2 (Homo sapiens, UniProt O75908); assay: Inhibitory activity against human Acyl-CoA:cholesterol acyltransferase-2
T2 sequence (O75908 whole entry): T1 sequence (whole entry)

| IC50 (Homo sapiens [1]) [µM] | inhibition [2] [%] | IC50 [4] [µM] | Compound | Inhibition (Oryctolagus cuniculus) [µM] | Activity (Homo sapiens [3]) |
| --- | --- | --- | --- | --- | --- |
| 52 | > 70 |  | COC(=O)[C@H](Cc1ccccc1)NC(=O)/C=C/c1ccc(O)cc1 | 307 | 269 nmol of MDA/mg of LDL |
| 3 | > 70 | 81 | O=C(CCc1ccc(O)c(O)c1)N[C@@H](CC(=O)OCc1ccccc1)C(=O)OCc1ccccc1 |  | 32.1 nmol of MDA/mg of LDL |
|  |  |  | CC(C)(Sc1cc(C(C)(C)C)c(O)c(C(C)(C)C)c1)Sc1cc(C(C)(C)C)c(O)c(C(C)(C)C)c1 [PROBUCOL] |  | 263.1 nmol of MDA/mg of LDL |
|  | 0 |  | COC(=O)[C@H](C)NC(=O)/C=C/c1ccc(O)c(O)c1 |  | 91.5 nmol of MDA/mg of LDL |
